This sample holds only a part of the variants without activity.
B1: tRNA (parent)
chain: GUUCCGUUGGCGUAAUGGUAACGCGUCUCCCUCCUAAGGAGAAGACUGCGGGUUCGAGUCCCGUACGGAACG

Variants of: B1
Test: yeast fitness relative to wild type (ratio to wild type); higher = fitter; tRNA-Arg(CCU), competitive growth, 37 C, YPD
Summary of the method: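 Genotype frequency changes were the basis for Darwinian fitness relative to wild type. The frequencies came from 100-nucleotide paired-end sequencing of gene amplicons from the start population and each end population of pooled yeast strains with tRNA-Arg(CCU) gene variants at the native locus. Competition ran in YPD at 37°C for 24 hours in six replicates, genotypes needed ≥ 100 starting reads, and estimates < 0.5 were set to 0.5.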
GUUCCGCUGGCGUAAUGGUAACGCGUCUCCCUCCUAAGCAGAAGAUUGUGGGUUCAAGUCCCGUACGCAACG gave a yeast fitness of no more than 0.5.
With GUUCCGCUGGCGUAAUGGUAACGCGUCUCCCUCCUAAGCAGAAGACAGCGGGUUCGAAUCCCAUACGGAACG the yeast fitness was no more than 0.5.
GUUCCGCUGGCGUAAUGGUAACGCGUCUCCCUCCUAAGGAACAGACUGCGGGUUCGAGUCCCGUACGGAACG showed a yeast fitness of 0.543.
In the case of GUUCCGCUGGCGUAAUGGUAACGCGUCUCCCUCCUAAGGAACAGACUGCCGGUUCGAGUCCCGUACGGCACG, the yeast fitness is reported as 0.527.
For GUUCCGCUGGCGUAAUGGUAACGCGUCUCCCUCCUAAGGAACAGACUGCCGGUUAGAGUCCCGUACGGAACG, the yeast fitness was no more than 0.5.
Work on GUUCCGCUGGCGUAAUGGUAACGCGUCUCCCUCCUAAGGAACAGACUGCCGGUUCGAGUCCGGUACGGAACG yielded a yeast fitness of no more than 0.5.
GUUCCGCUGGCGUAAUGGUAACGCGUCUCCCUCCUAAGGAACAGACUGCCGGUUCGAGUCCCGUAUGGAACG gave a yeast fitness of 0.548.
GUUCCGCUGGCGUAAUGGUAACGCGUCUCCCUCCUAAGGAGAAAACUGCGGGUUCGAGUCCCGUACGGAACG showed a yeast fitness of 0.807.
For GUUCCGCUGGCGUAAUGGUAACGCGUCUCCCUCCUAAGGAGAAAAUUGCGGGUUCGAGUCCCGUACGGCACG, the yeast fitness was 0.698.
In the case of GUUCCGCUGGCGUAAUGGUAACGCGUCUCCCUCCUAAGGAGAAGACUACGGGUUCGAGUCCCGUACGUACCG, the yeast fitness is reported as 0.542.
Work on GUUCCGCUGGCGUAAUGGUAACGCGUCUCCCUCCUAAGGAGAAGACUCCGGGUUCGAGUCCCGUACGGACCG yielded a yeast fitness of 0.6.
Work on GUUCCGCUGGCGUAAUGGUAACGCGUCUCCCUCCUAAGGAGAAGACUGCAGGUUCGAGUCCCGUACGGAACG yielded a yeast fitness of 0.684.
In the case of GUUCCGCUGGCGUAAUGGUAACGCGUCUCCCUCCUAAGGAGAAGACUGCCGGUUCGAGUCCCGUACGGAGCG, the yeast fitness is reported as no more than 0.5.
With GUUCCGCUGGCGUAAUGGUAACGCGUCUCCCUCCUAAGGAGAAGACUGCGAGUUCGAGUCCCGUACGGAACG the yeast fitness was 0.856.
GUUCCGCUGGCGUAAUGGUAACGCGUCUCCCUCCUAAGGAGAAGACUGCGCGUUCGAGUCCCGUACGGAACG showed a yeast fitness of 0.6.
GUUCCGCUGGCGUAAUGGUAACGCGUCUCCCUCCUAAGGAGAAGACUGCGCGUUCGGGUCCCGUACGGAACG showed a yeast fitness of no more than 0.5.
Variant GUUCCGCUGGCGUAAUGGUAACGCGUCUCCCUCCUAAGGAGAAGACUGCGGAUUCGAGUCCCGUACGGAACG has a yeast fitness of 0.69.
With GUUCCGCUGGCGUAAUGGUAACGCGUCUCCCUCCUAAGGAGAAGACUGCGGGUUCAAGUCCCGUCCGGAACG the yeast fitness was 0.598.
GUUCCGCUGGCGUAAUGGUAACGCGUCUCCCUCCUAAGGAGAAGACUGCGGGUUCUAGUCCCGUUCGCAACG gave a yeast fitness of no more than 0.5.
For GUUCCGCUGGCGUAAUGGUAACGCGUCUCCCUCCUAAGGAGAAGACUGCGGGUUCGAAUCCCGUACGGAACG, the yeast fitness was 1.06.
Variant GUUCCGCUGGCGUAAUGGUAACGCGUCUCCCUCCUAAGGAGAAGACUGCGGGUUCGAAUCCCGUACAGAACG has a yeast fitness of 0.62.
In the case of GUUCCGCUGGCGUAAUGGUAACGCGUCUCCCUCCUAAGGAGAAGACUGCGGGUUCGACUCCCGUACGGAACG, the yeast fitness is reported as 0.781.
GUUCCGCUGGCGUAAUGGUAACGCGUCUCCCUCCUAAGGAGAAGACUGCGGGUUCGAGUCCCAUACGGAACG gave a yeast fitness of 0.856.
Work on GUUCCGCUGGCGUAAUGGUAACGCGUCUCCCUCCUAAGGAGAAGACUGCGGGUUCGAGUCCCGUACAGCACG yielded a yeast fitness of 0.534.
GUUCCGCUGGCGUAAUGGUAACGCGUCUCCCUCCUAAGGAGAAGACUGCGGGUUCGAGUCCCGUACAGAUCG showed a yeast fitness of no more than 0.5.
In the case of GUUCCGCUGGCGUAAUGGUAACGCGUCUCCCUCCUAAGGAGAAGACUGCGGGUUCGAGUCCCGUACCGAACG, the yeast fitness is reported as 0.951.
GUUCCGCUGGCGUAAUGGUAACGCGUCUCCCUCCUAAGGAGAAGACUGCGGGUUCGAGUCCCGUACGUAACG showed a yeast fitness of 0.674.
Work on GUUCCGCAGGCGUAAUGGUAACGGGUCUCCCUCCUAAGGAGAAGACUGCGGGUUCGAGUCCCGCACGGAACG yielded a yeast fitness of no more than 0.5.
Variant GUUCCGCAGGCGUAAUGGUAACACGUCUCCCUCCUAAGGAGAAGACUGCGGGUUCGAGUCCCGUACGGAACG has a yeast fitness of no more than 0.5.
GUUCCGCCGGCGUAAUGGUAACGCGUCUCCCUCCUAAGGAGAAGACUGCGGGUUCGAGUCCCGUACGGAACG showed a yeast fitness of 0.976.
With GUUCCGCCGGCGUAAUGGUAUCGCGUCUCCCUCCUUCGGAGAAGACUGCGGGUUCGAGUCCCGUACGGAACG the yeast fitness was no more than 0.5.
Variant GUUCCGCCGGCGUAAUGGUAACGCGGCUCCCUCCUAAGGAGAAGACUGCGGGUUCGAGUCCCGUACGGAACG has a yeast fitness of no more than 0.5.
With GUUCCGCGGGCGUAAUGGUAACGCGUCUCCCUCCUAAGGAGAAGACUGCGGGUUCGAGUCCCGUACGGAACG the yeast fitness was 0.697.
Variant GUUCCGCGGGCGUAAUGGUAACGCGUAUCCCUCCUAAGGAGAAGACUGCGGGUUCGAGUCCCGUACGGUACG has a yeast fitness of no more than 0.5.
In the case of GUUCCGCUGGCGCAAUGGUAACGCGUCUCCCUCCUAAGGAGAAGACUGCGGGUUCGAGUCCCGUACGGAACG, the yeast fitness is reported as 0.836.
GUUCCGCUGGCGCAAUGGUAACGUGUCUCCCUCCUAAGGAGAAGACUGUGGGUUCGAGUCCCGUACGGAACG gave a yeast fitness of no more than 0.5.
GUUCCGCUGGCGGAAUGGUAACGCGUCUCUCUCCUAAGGAGAAGACUGCGGGUUCGAGUCCCGUACGGAACG showed a yeast fitness of no more than 0.5.

From the RNAGym collection of RNA variant scans (doi:10.1126/science.aae0568)
